Test results published in the EternaBench riboswitch data.

System: MS2 coat protein
Assay: apparent Kd, MS2 coat protein; higher = weaker binding; RNA-MaP array
In short: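 Designed RNAs were transcribed on an Illumina sequencing chip from sequenced DNA templates. They were incubated at room temperature with fluorescently labeled MS2 coat protein at 1.5 nM to 3 μM, for 0.8–1.5 h at the lowest to 10–20 min at the highest concentrations, in Tris-HCl pH 7.5 buffer with KCl, MgCl2, BSA, DTT, tRNA and Tween20, with or without input ligand. Apparent Kd is the median of per-cluster binding-curve fits. Designs measured on fewer than 10 clusters were excluded.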

[1] = designed as: OFF switch for flavin mononucleotide, no ligand
[2] = ligand present: flavin mononucleotide, designed as: OFF switch for flavin mononucleotide
[3] = designed as: ON switch for flavin mononucleotide, no ligand
[4] = ligand present: flavin mononucleotide, designed as: ON switch for flavin mononucleotide
[5] = designed as: ON switch for theophylline, no ligand
[6] = ligand present: theophylline, designed as: ON switch for theophylline

Row | Sequence | apparent Kd [1] [nM] | apparent Kd [2] [nM] | apparent Kd [3] [nM] | apparent Kd [4] [nM] | further results
1 | AUGUGAUAGGAGAAGGGCUGUCCAUGGACAUCACAGUACAUCCACAUGAGGAUCACCCAUGUUAAGCAGGAUAUCCUGUCGUGU | 27.2 | 58.9 |  |  | 
2 | AUUUCUUCGGUCAGGAUAUCUAGUGUAACGCGGUCAGAGAAGGGACAUGAGGAUCACCCAUGUGUGACUCUCUG | 5.77 | 5.9 |  |  | 
3 | AUUUGACAUGAGGAUCACCCAUGUGACUUGUCGUGAGGAUAUUAUUGAAAUCUAUGUCAUUAAGAAGGCACAAUUU |  |  | 32.7 | 16.5 | 
4 | AUUUUAAACAAGAAGGGCUUACGCAAGCUGAGAGCAGGAUAUUGACAUGAGGAUCACCCAUGUAUUAGACCAUAAGAUCCCAUU | 20.5 | 20.6 |  |  | 
5 | CAACGACAUGAGGAUCACCCAUGUGAGGAUAUCUACUUGAUCAGGUAACUGCUUCCGAAGAGAAGGCACGGUGA | 20.4 | 19.5 |  |  | 
6 | CAAGAGUUAGAAGGAUAUACAAGAUGCUGAAAGAAACGUGAACAAAACAUGAGGAUCACCCAUGUGAAGAAGGUCAAAUAGAAA | 10.4 | 9.21 |  |  | 
7 | CAAGUAGUGGCAUUAACAUGAGGAUCACCCAUGUUGUGCGUCAGAAGGGCUCUAAUGGAUAACCAGCAGGAUAUGAUUUUCAUC |  |  | 6.92 | 6.89 | 
8 | CAAUGAACAUGAGGAUCACCCAUGUAGUAAUGCGAGAAAACGAAGGAUAUAGCGAUACUACAUAGCAAGAAGGUCGCAAACAUA |  |  | 40.4 | 30.7 | 
9 | CACACCGCAGUGAGGAUAUACCAACUGAACGUUGAGUAGAAGGCACAUGAGGAUCACCCAUGUCACUACUGACA | 8.62 | 35.7 |  |  | 
10 | CACAUGAGGAUCACCCAUGUUCGUUCACUUCAUGUAAUGAUUAGAAGGUCACGCGCCUAUCUGCUGAAGGAUAUAAUCCCGAAA | 11.1 | 10.1 |  |  | 
11 | CACCUCCAAGGAUAUACAUGAGGAUCACCCAUGUGGAUAACCUGGGCGCGCCGAGCAAGUAGAAGGUGGAUUGG | 10.9 | 14.7 |  |  | 
12 | CACUGGUACGAGAAGGCACCUGAAGUUGAGAAGUGAGGAUAUCGAAAUAAACACAUGAGGAUCACCCAUGUGAUCCAAGGACGA | 121 | 91.6 |  |  | 
13 | CAGAGACAUGAGGAUCACCCAUGUUGAGAUACCAGCUUGGUAUCGAGCCCUUGGCAGCUCGCCCAUCGUCUAUAUCAGCCUGAGC |  |  |  |  | apparent Kd [5]: 16.5 nM; apparent Kd [6]: 20.2 nM
14 | CAGAGCCAAAACAAGGAUAUACAUAACAUUACAUGAGGAUCACCCAUGUUAUAGCUAACCUUGUAGUAGAAGGUGUUUGGCAACAU |  |  | 7.36 | 6.39 | 
15 | CAUAGCAAAAGUGAUACCAGAGUUCGAGGGAACAUGAGGAUCACCCAUGUGCUUGUACAACUCCCUUGGCAGCACAGAGCAAUUA |  |  |  |  | apparent Kd [5]: 23.1 nM; apparent Kd [6]: 10.3 nM
16 | CAUAUGUUAGGAUAUAAGUUUAGAUCAUGCGUGUUUAUGGCUUAGAAGGAACAUGAGGAUCACCCAUGUAACAG | 21.2 | 22.3 |  |  | 
17 | CAUGCGGCUAGUGAGCGUGGUGAGUAAAGGCGAGGACCGGUACGGCCGCCACUCGAGGCAAGACAUGAGGAUCACCCAUGUUGUA |  |  |  |  | apparent Kd (designed as: OFF switch for tryptophan, no ligand): 15.1 nM; apparent Kd (ligand present: tryptophan, designed as: OFF switch for tryptophan): 12.9 nM
18 | CAUUUCUUCACAGGAUAUGCCGUACAUGAGGAUCACCCAUGUGGGUGGGCGUAGCACUGUAGUGCGCAGAAGGGUGGAUCCGAC | 113 | 79.2 |  |  | 
19 | CCAGGGCGAAACAUGAGGAUCACCCAUGUCCUAGCAACGAUGAGAAGGGUAAACACAAUGUCUUUACAGGAUAUCAACCAUACG |  |  | 11.2 | 7.6 | 
20 | CCAGGGCUCGAGAAGGCCCGCGCGGUUCAGUACGUAGGUACAUGAGGAUCACCCAUGUCGGAUUGGGAGGAUAUCGAUUCUUGU |  |  | 335 | 80.1 | 
21 | CCAGUGGGUGGAGGAUAUGAUGACAAACUGUGUUCAGAAGGCCACCUCAAGACACGAACAUGAGGAUCACCCAUGUCCCAACCU |  |  | 227 | 15.8 | 
22 | CCCGGUGAUGUCAAACAUGAGGAUCACCCAUGUCUUCACCAUAGAAGGCGCUUUAUUCUAGCUAGCGAGGAUAUAUGGUUUCAG | 39.6 | 44.6 |  |  | 
23 | CCGUCACAUGAGGAUCACCCAUGUGGUGAUACCAGCAGUCGACCCUGCCCUUGGCAGCACAUUAUCAUAAAAGCAAUCAGCAACG |  |  |  |  | apparent Kd [5]: 156 nM; apparent Kd [6]: 149 nM
24 | CCUCGUCCGUACAUGAGGAUCACCCAUGUGAGCCCUAAACCCAGAAGGCAAUGAAUACCUAUUCUUGAGGAUAUGGAUCACCGU | 279 | 185 |  |  | 
25 | CGAAAACAUGAGGAUCACCCAUGUUAGGAUAUGAGGAUGGUAUAGUAUACGGUGUAGAUCAGAAGGAACGGUGG | 11.4 | 11.6 |  |  | 
26 | CGAAUCAACCGGCAGGAUAUGAAAACUAAAACAUGAGGAUCACCCAUGUCGGACAAGAACAUGAUACAGAAGGGCCACGUAACAAG |  |  | 95.5 | 26.3 | 
27 | CGCCGUACGUCAGGAUAUCACAAUUGGAUCCAUCACAUGAGGAUCACCCAUGUUUACAAGUAGAAUGAGAAGGGACAAGGAUAA |  |  | 49.3 | 43.8 | 
28 | CGGGAACAUGAGGAUCACCCAUGUCAGGAUAUACGCGAUGGCAACAGUGAUUGUUUGUGUAGAAGGGACUUACG | 33.3 | 30.2 |  |  | 

Row | Sequence | apparent Kd [1] [nM] | apparent Kd [2] [nM] | apparent Kd [3] [nM] | apparent Kd [4] [nM] | further results
29 | CGUCCCUAGCAGAAGGUUCUUUGGGCUGCAGUGAAAGGAUAUGCCAGCACAUGAGGAUCACCCAUGUCUGUCGGAUGCACCAGA |  |  | 63.9 | 47 | 
30 | CGUGCAUGCUAGUAGGAUAUCCCGCAUGAAACAUGAGGAUCACCCAUGUAGAAGAUCUAUGAUCGGGAGAAGGACUCGUGAGAAAC |  |  | 34.6 | 12.1 | 
31 | CUAAAACAUGAGGAUCACCCAUGUCAUUUAACUCAAGGAUAUAGAUCUGAGAGCUCAGCGCUAGAAGGUGAUUUUG |  |  | 55.1 | 40.3 | 
32 | CUAACACAUGAGGAUCACCCAUGUUAGGAUAUCAGCUGCAGCGCUCGACUGCAAUUUAUGAGAAGGAACUGUGG | 17.5 | 24.2 |  |  | 
33 | CUAGGUCAAGGAUAUACAUGAGGAUCACCCAUGUAAGAACCUAGUAGGGUCGUCCGAGGUAGAAGGUGAGCAUU | 24.9 | 19.6 |  |  | 
34 | CUCAUGAGGAAGAAGGAUUAGGUCAGUGCAGUAAUAGGAUAUUCGUAACACAUGAGGAUCACCCAUGUCUACUCCGGAGCGACA |  |  | 182 | 81.1 | 
35 | CUCGCAAAUGGAGGAUAUGCCGAGAUCCCUAUCCUCAGGACCUCCACAUGAGGAUCACCCAUGUUGCAGAAGGCCAGUGUGAAG | 14.4 | 12.2 |  |  | 
36 | GAAAGGGCAAAGAAGGAGGUCCGAGCUCGGCGCCUAGGAUAUUUCUUAACCACAUGAGGAUCACCCAUGUUGACUGUAGUGUGA | 31.5 | 29 |  |  | 
37 | GAAAUCAGAGAGAAGGGUUUACAUCCGACAUGAGGAUCACCCAUGUAGUAAAACUACGACAACUAACAGGAUAUCACUGGCACC |  |  | 208 | 176 | 
38 | GAACGGAGAGAAGGAUAUGGCAUAUUGCCUCACAUGAGGAUCACCCAUGUCAAGACAAAGCGAUCCCAGAAGGUCUCACAACAU |  |  | 60.1 | 26.8 | 
39 | GAAUGAAUACAAGGAUAUCCCACAUGAGGAUCACCCAUGUAAAUACAAAUGUAAUACGUUGCUAAGGAGAAGGUGUAGAACAAA |  |  | 113 | 28.9 | 
40 | GACAGAAAGUCAGGAUAUGAACGGUCAUGACAUGAGGAUCACCCAUGUUUCUUGUGCACCCUGCGUCAGAAGGGACUAGUGAGG |  |  | 19.3 | 12.8 | 
41 | GACAUCCUCACAAUACAUGAGGAUCACCCAUGUGAAGUGGCCUAGGAUAUUCAAGAGUGGGUCACGAAGAAGGAGGCUGCAGGA | 33.3 | 28.3 |  |  | 
42 | GACCGGACAUCCUAGGAUAUUUAUACUGAUACAUGAGGAUCACCCAUGUUUGGAAACAUCGUACGAAAGAAGGAGGAGACCUCUGA |  |  | 11.7 | 10.8 | 
43 | GACCGUGUCAAUCAUCAUCAACAUGAGGAUCACCCAUGUACCAAGGAUAUCUCGCACUACAAGUCAGAGAAGGUGGGUUUACUC |  |  | 241 | 152 | 
44 | GACGCUGCAGGAUAUACUACGAGACUCACCCACAUUAUAUGACAUGAGGAUCACCCAUGUAGAAGGGCAAUGUG | 10.4 | 12.6 |  |  | 
45 | GACGUGUCGCAGAAGGUGGCGAGGAUAGACAUGAGGAUCACCCAUGUGGGACGCGUUAGGUCUGCCAAGGAUAUGCGCAACUCU | 54.3 | 28.7 |  |  | 
46 | GAGAGAAAGCCAGGAUAUUAGAACUAGGCACAUGAGGAUCACCCAUGUGGUGAUGAUCAUAAGACUAAGAAGGGGCACCGGAUU |  |  | 521 | 450 | 
47 | GAGAGGGCUUGAGGAUAUCUUCACUCCGACAUGAGGAUCACCCAUGUAUUCCGUUGAUCGUUGGGAGAGAAGGCAACUUUGUAA | 58 | 54 |  |  | 
48 | GCAAGAGAGCAGAAGGUUGAGGGCGUUCCCGUUUACAUGAGGAUCACCCAUGUUGCUAACAUGUCAAAGGAUAUGCCUAACGCU | 70.8 | 63.8 |  |  | 
49 | GCAAUAACAGCAGGAUAUCGUCUCACAUGAGGAUCACCCAUGUUACUAAGUGGCUACUAGGAUUACGAGAAGGGCUGUCCACGC | 10.7 | 7.78 |  |  | 
50 | GCAGGUAAGUAGAAGGGUCGCACCAUACUGACGACAGGAUAUACUGUCCGAAACUCGUCAUUACAUGAGGAUCACCCAUGUUUA | 21.2 | 11.1 |  |  | 
51 | GCAGUUGGUCUCUCACAUGAGGAUCACCCAUGUUCUUAGUUUCAGGAUAUAUGAGCGAAUUGCGGAUAGAAGGGAAACAGUCAC | 41.6 | 49.7 |  |  | 
52 | GCAUGGACAUGAGGAUCACCCAUGUGUCGCCCUGGACCCGUUAGAAGGCCGUUCCAGAGAACAACGGAGGAUAUAAUUACAGCC |  |  | 35.7 | 27 | 
53 | GCCGUUCGAGAGAAGGUUGUACGCGCCACGCGCACAUGAGGAUCACCCAUGUCCUCCAAACUCACAAAGGAUAUCUUAAGAACA | 415 | 508 |  |  | 
54 | GCCUAGCUAGGAUAUACCAGAGUGUAUACUUAUGUGGAUCGACAUGAGGAUCACCCAUGUAGAAGGAGCAAGAU | 30.8 | 58 |  |  | 
55 | GCCUUAGGGGCAGGAUAUUUCGAGGACCUCAACAUGAGGAUCACCCAUGUACCGCAAUCGUCUCUAAAGAAGGGCCUCUUGCUC |  |  | 53.9 | 28.5 | 
